In ChEMBL document CHEMBL2163246 (J Nat Prod, 2012):
≈ marks a conversion by molar mass, not a printed value. Where a SMILES comes first, the peptide text is derived from it.

Columns and labels:
MDA-MB-231 = assay: Cytotoxicity against human MDA-MB-231 cells after 72 hrs by MTS assay; type: functional, cell-based; conditions: MDA-MB-231, 72 h
Outline: (§1)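 Cells plated at 4 × 10³ cells/well, left overnight, then exposed to increasing concentrations (0.064–40 μM) diluted from DMSO solution into culture medium. After 72 h, MTS/PMS reagent added; absorbance read at 490 nm. Viability = (OD_treat − OD_blank)/(OD_control − OD_blank) × 100%, mean of triplicate wells; DMSO + medium untreated cells as control.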

KB [1] = assay: Cytotoxicity against human KB cells after 72 hrs by MTS assay; type: functional, cell-based; outline: as §1
[2] = Cytotoxicity against mouse EAC cells; type: functional; conditions: Ehrlich
Pseudomonas aeruginosa = assay: Antimicrobial activity against Pseudomonas aeruginosa; type: functional
KB [3] = assay: Cytotoxicity against human KB cells; type: functional, cell-based
[4] = Cytotoxicity against mouse DLA cells; type: functional
Jurkat = assay: Cytotoxicity against human Jurkat T cells after 72 hrs by MTS assay; type: functional, cell-based; outline: as §1
MOLT-4 = assay: Cytotoxicity against human MOLT4 cells after 72 hrs by MTS assay; type: functional, cell-based; conditions: MOLT-4, 72 h; outline: as §1
Candida albicans = assay: Antimicrobial activity against Candida albicans; type: functional
Escherichia coli = assay: Antimicrobial activity against Escherichia coli; type: functional

In the case of `CC(C)C[C@@H]1NC(=O)CNC(=O)[C@H](Cc2ccccc2)NC(=O)[C@H](C)NC(=O)[C@@H]2CCCN2C(=O)CNC1=O` (HELM PEPTIDE1{A.F.G.L.G.P}$PEPTIDE1,PEPTIDE1,1:R1-6:R2$$$V2.0), the IC50 (MDA-MB-231) is reported as over 10 µM and the IC50 (KB [1]) is reported as over 10 µM.
With `CC(C)C[C@@H]1NC(=O)CNC(=O)[C@H](C)NC(=O)[C@H](Cc2ccc(O)cc2)NC(=O)[C@@H]2CCCN2C(=O)CNC1=O` (HELM PEPTIDE1{A.G.L.G.P.Y}$PEPTIDE1,PEPTIDE1,1:R1-6:R2$$$V2.0) the IC50 (MDA-MB-231) was over 10 µM and the IC50 (KB [1]) was over 10 µM.
With `C[C@@H]1NC(=O)CNC(=O)[C@H](Cc2ccccc2)NC(=O)[C@H](Cc2ccc(O)cc2)NC(=O)[C@@H]2CCCN2C(=O)CNC1=O` (HELM PEPTIDE1{A.G.P.Y.F.G}$PEPTIDE1,PEPTIDE1,1:R1-6:R2$$$V2.0) the IC50 (MDA-MB-231) was over 10 µM and the IC50 (KB [1]) was over 10 µM.
For `CC(C)C[C@@H]1NC(=O)[C@H](C)NC(=O)[C@H](Cc2ccccc2)NC(=O)[C@H](Cc2ccc(O)cc2)NC(=O)[C@@H]2CCCN2C(=O)CNC1=O` (HELM PEPTIDE1{A.L.G.P.Y.F}$PEPTIDE1,PEPTIDE1,1:R1-6:R2$$$V2.0), the IC50 (MDA-MB-231) was 7.7 µM and the IC50 (KB [1]) was 7.8 µM.
`CC(C)C[C@@H]1NC(=O)CNC(=O)[C@H](Cc2ccccc2)NC(=O)[C@H](Cc2ccc(O)cc2)NC(=O)[C@@H]2CCCN2C(=O)[C@H](C)NC1=O` (HELM PEPTIDE1{A.P.Y.F.G.L}$PEPTIDE1,PEPTIDE1,1:R1-6:R2$$$V2.0) gave an IC50 (MDA-MB-231) of 10.2 µM and an IC50 (KB [1]) of 6.3 µM.
In the case of `CC(C)C[C@@H]1NC(=O)CNC(=O)[C@H](Cc2ccccc2)NC(=O)[C@H](Cc2ccc(O)cc2)NC(=O)[C@H](C)NC(=O)CNC1=O` (HELM PEPTIDE1{A.Y.F.G.L.G}$PEPTIDE1,PEPTIDE1,1:R1-6:R2$$$V2.0), the IC50 (MDA-MB-231) is reported as over 10 µM and the IC50 (KB [1]) is reported as over 10 µM.
Molecule `CC(C)C[C@@H]1NC(=O)CNC(=O)[C@H](Cc2ccccc2)NC(=O)[C@H](Cc2ccc(O)cc2)NC(=O)CNC(=O)CNC1=O` (HELM PEPTIDE1{F.G.L.G.G.Y}$PEPTIDE1,PEPTIDE1,1:R1-6:R2$$$V2.0) has an IC50 (MDA-MB-231) of over 10 µM and an IC50 (KB [1]) of over 10 µM.
For `CC(C)C[C@@H]1NC(=O)CNC(=O)[C@H](Cc2ccccc2)NC(=O)[C@H](Cc2ccc(O)cc2)NC(=O)[C@@H]2CCCN2C(=O)CNC1=O` [Cherimolacyclopeptide E] (HELM PEPTIDE1{F.G.L.G.P.Y}$PEPTIDE1,PEPTIDE1,1:R1-6:R2$$$V2.0), the CC50 [2] was 4.96 µM, the MIC (Pseudomonas aeruginosa) was 6 µg/mL (≈ 9.45 µM) and the IC50 (KB [3]) was over 10 µM. It also gave a CC50 [4] of 2.76 µM, an IC50 (MDA-MB-231) of over 10 µM and an IC50 (Jurkat) of over 10 µM. The IC50 (MOLT-4) was over 10 µM, the IC50 (KB [1]) was over 10 µM and the MIC (Candida albicans) was 6 µg/mL (≈ 9.45 µM). For the same molecule, the MIC (Escherichia coli) was 6 µg/mL (≈ 9.45 µM).
In the case of `COc1cccc2c1C(=O)c1c(O)c3c(c(O)c1C2=O)C[C@@](O)(C(=O)CO)C[C@@H]3O[C@H]1C[C@H](N)[C@H](O)[C@H](C)O1` [DOXORUBICIN], the IC50 (MDA-MB-231) is reported as 0.04 µM.
